# Measurements from different studies.
# Each line is one published result; the experiments were not run side by side.
# Target: Testis-specific serine/threonine-protein kinase 1 (TSSK1B, Homo sapiens, UniProt Q9BXA7)
# Sequence (Q9BXA7 1-367, as in one of the studies): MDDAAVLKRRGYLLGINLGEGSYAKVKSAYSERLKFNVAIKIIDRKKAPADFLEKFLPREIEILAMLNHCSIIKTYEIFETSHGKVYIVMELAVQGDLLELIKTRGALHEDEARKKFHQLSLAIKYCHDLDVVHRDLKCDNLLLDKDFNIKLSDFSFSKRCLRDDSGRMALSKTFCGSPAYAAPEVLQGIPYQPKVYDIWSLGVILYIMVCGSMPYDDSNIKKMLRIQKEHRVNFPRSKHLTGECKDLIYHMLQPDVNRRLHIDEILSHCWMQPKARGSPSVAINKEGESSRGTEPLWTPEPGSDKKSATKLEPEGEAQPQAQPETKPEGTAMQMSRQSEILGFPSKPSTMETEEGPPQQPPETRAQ
Compound,assay,setting,endpoint,value
Nc1ncc(-c2nc(N3CCOCC3)nc(N3CCOCC3)n2)c(C(F)F)n1,"binding, competition with immobilised ligand",10 µM,remaining binding,100%
CC(C)(C)c1cc(C=C(C#N)C#N)cc(Br)c1O,"enzyme activity, inhibitor",0.5 µM,remaining activity,95.6%
N#CC1(c2ccccn2)CCN(Cc2cc(C(=O)O)c(=O)n3ccccc23)CC1,"cell-free assay, competition with immobilised ligand",1 µM,remaining binding,74%
Cc1nn(C)cc1-c1nc2c(N3CCN(Cc4ccc(Cl)cc4)CC3)c(Cl)cnc2[nH]1,"binding, competition with immobilised ligand",1 µM,remaining binding,100%
Cn1cncc1[C@@](O)(COc1ccc(C#N)cc1-c1ccc(OC(F)(F)F)cc1)c1ccc(C#N)cc1,"cell-free assay, competition with immobilised ligand",1 µM,remaining binding,70%
O=c1[nH]c2ccccc2n1C1CCN(Cc2ccc(-c3[nH]c4cc5ncnc5cc4nc3-c3ccccc3)cc2)CC1,cell-free assay,0.5 µM,remaining signal,96.5%
Cn1cc(-c2cccc(N3CCc4c(sc5c4CC(C)(C)C5)C3=O)c2CO)cc(Nc2ccncn2)c1=O,"enzyme activity, inhibitor",1 µM,inhibition,5%
COc1ncccc1-c1cnn2ccc(N3CCN(C(=O)OC(C)C)CC3)nc12,"binding, competition with immobilised ligand",1 µM,remaining binding,54%
Cn1cc(-c2cc(F)cc(N3CCn4c(cc5c4CCCC5)C3=O)c2CO)cc(Nc2ccc(N3CCN(C4COC4)CC3)cn2)c1=O,"enzyme activity, inhibitor",0.1 µM,inhibition,9%
COc1cc(Nc2ncc(F)c(Nc3ccc4c(n3)NC(=O)C(C)(C)O4)n2)cc(OC)c1OC,binding,10 µM,inhibition,97%
